ChEMBL document CHEMBL2321826, “Synthesis and antibacterial evaluation of rhodanine-based 5-aryloxy pyrazoles against selected methicillin resistant and quinolone-resistant Staphylococcus aureus (MRSA and QRSA)” (Eur J Med Chem, 2013)
In brackets after ≈: the same amount, converted by molar mass.

What was measured:
[1] = system: Staphylococcus aureus; test: Antibacterial activity against methicillin-resistant Staphylococcus aureus assessed as bacterial growth inhibition measured during 24 hrs incubation at 37 degC by two-fold serial dilution technique; assay type: functional
Summary of the method: (§1)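 Clinical isolates grown to mid-log phase in Mueller-Hinton broth, diluted 1000-fold, inoculated at 10⁵ CFU/mL in MHB in 96-well microtiter plates. Two-fold serial dilutions gave final concentrations of […]. Oxacillin and norfloxacin were the positive controls. Growth was read as absorbance at 650 nm. MIC is the lowest concentration giving complete growth inhibition.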

[2] = system: HeLa; test: Cytotoxicity against human HeLa cells assessed as cell growth inhibition at 2 ug/ml measured after 48 hrs by MTT assay; assay type: cell-based
[3] = system: HeLa; test: Cytotoxicity against human HeLa cells assessed as cell growth inhibition measured after 48 hrs by MTT assay; assay type: cell-based
Summary of the method: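 HeLa cells grown in DMEM with 10% FBS and penicillin-streptomycin (100 U/mL) at 37 °C in 5% CO2. Cells were split with trypsin at 80-90% confluence and used at passage 3. About 1×10⁴ cells/well were seeded and left overnight to attach. Cells were exposed to compounds for 48 h, then given MTT (5 mg/mL in PBS stock) for 4 h. Medium was removed and formazan read.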

[4] = system: Staphylococcus aureus; test: Antibacterial activity against quinolone-resistant Staphylococcus aureus CCARM 3519 assessed as bacterial growth inhibition measured during 24 hrs incubation at 37 degC by two-fold serial dilution technique; assay type: functional; conditions: CCARM 3519, 24 h; summary of the method: as §1
[5] = system: Staphylococcus aureus; test: Antibacterial activity against quinolone-resistant Staphylococcus aureus CCARM 3505 assessed as bacterial growth inhibition measured during 24 hrs incubation at 37 degC by two-fold serial dilution technique; assay type: functional; conditions: CCARM 3505, 24 h; summary of the method: as §1
[6] = system: Staphylococcus aureus; test: Antibacterial activity against methicillin-resistant Staphylococcus aureus CCARM 3506 assessed as bacterial growth inhibition measured during 24 hrs incubation at 37 degC by two-fold serial dilution technique; assay type: functional; conditions: CCARM 3506, 24 h; summary of the method: as §1
[7] = system: Staphylococcus aureus; test: Antibacterial activity against methicillin-resistant Staphylococcus aureus CCARM 3167 assessed as bacterial growth inhibition measured during 24 hrs incubation at 37 degC by two-fold serial dilution technique; assay type: functional; conditions: CCARM 3167, 24 h; summary of the method: as §1
[8] = system: HeLa; test: Cytotoxicity against human HeLa cells assessed as cell growth inhibition at 4 ug/ml measured after 48 hrs by MTT assay; assay type: cell-based
[9] = system: Staphylococcus aureus; test: Ratio of oxacillin MIC to compound MIC for Staphylococcus aureus CCARM 3167; assay type: functional
[10] = system: Staphylococcus aureus; test: Ratio of norfloxacin MIC to compound MIC for Staphylococcus aureus CCARM 3167; assay type: functional
[11] = system: HeLa; test: Cytotoxicity against human HeLa cells assessed as cell growth inhibition at 1 ug/ml measured after 48 hrs by MTT assay; assay type: cell-based

| Structure (SMILES) | MIC [1] [µg/mL] | Activity [2] | IC50 [3] [µg/mL] | MIC [4] [µg/mL] | MIC [5] [µg/mL] | MIC [6] [µg/mL] | MIC [7] [µg/mL] | Activity [8] | Ratio [9] | Ratio [10] | Activity [11] |
| --- | --- | --- | --- | --- | --- | --- | --- | --- | --- | --- | --- |
| O=C(O)CN1C(=O)/C(=C/c2cn(-c3ccccc3)nc2-c2ccc(Cl)cc2Cl)SC1=S | 4 (≈ 8.16 µM) |  |  |  |  |  |  |  |  |  |  |
| Cc1nn(-c2ccccc2)c(Oc2ccc(Br)cc2)c1/C=C1\SC(=S)N([C@@H](CC(C)C)C(=O)O)C1=O |  | Non-toxic | 12.3 (≈ 21 µM) | 4 (≈ 6.82 µM) | 4 (≈ 6.82 µM) | 4 (≈ 6.82 µM) | 4 (≈ 6.82 µM) |  |  |  |  |
| Cc1nn(-c2ccccc2)c(Oc2cccc(C(F)(F)F)c2)c1/C=C1\SC(=S)N(CC(=O)O)C1=O |  |  |  | 32 (≈ 61.6 µM) | 32 (≈ 61.6 µM) | 32 (≈ 61.6 µM) | 16 (≈ 30.8 µM) |  |  |  |  |
| COc1ccc(Oc2c(/C=C3\SC(=S)N(CC(=O)O)C3=O)c(C)nn2-c2ccccc2)cc1 |  |  |  | > 64 | > 64 | > 64 | > 64 |  |  |  |  |
| COc1ccccc1Oc1c(/C=C2\SC(=S)N(CC(=O)O)C2=O)c(C)nn1-c1ccccc1 |  |  |  | > 64 | > 64 | > 64 | > 64 |  |  |  |  |
| Cc1nn(-c2ccccc2)c(Oc2c(Cl)cccc2Cl)c1/C=C1\SC(=S)N([C@H](C(=O)O)C(C)C)C1=O |  |  |  | 16 (≈ 28.4 µM) | 8 (≈ 14.2 µM) | 16 (≈ 28.4 µM) | 8 (≈ 14.2 µM) |  |  |  |  |
| Cc1nn(-c2ccccc2)c(Oc2ccc(Cl)cc2Cl)c1/C=C1\SC(=S)N([C@H](C(=O)O)C(C)C)C1=O |  |  | 10.4 (≈ 18.5 µM) | 4 (≈ 7.11 µM) | 4 (≈ 7.11 µM) | 4 (≈ 7.11 µM) | 4 (≈ 7.11 µM) | Non-toxic |  |  |  |
| Cc1nn(-c2ccccc2)c(Oc2ccccc2Cl)c1/C=C1\SC(=S)N([C@H](C(=O)O)C(C)C)C1=O |  |  |  | 4 (≈ 7.57 µM) | 8 (≈ 15.1 µM) | 4 (≈ 7.57 µM) | 4 (≈ 7.57 µM) |  |  |  |  |
| Cc1nn(-c2ccccc2)c(Oc2cccc(Cl)c2)c1/C=C1\SC(=S)N([C@H](C(=O)O)C(C)C)C1=O |  |  |  | 4 (≈ 7.57 µM) | 8 (≈ 15.1 µM) | 4 (≈ 7.57 µM) | 4 (≈ 7.57 µM) |  |  |  |  |
| Cc1nn(-c2ccccc2)c(Oc2ccc(Cl)cc2)c1/C=C1\SC(=S)N([C@H](C(=O)O)C(C)C)C1=O |  |  |  | 4 (≈ 7.57 µM) | 4 (≈ 7.57 µM) | 4 (≈ 7.57 µM) | 4 (≈ 7.57 µM) |  |  |  |  |
| Cc1nn(-c2ccccc2)c(Oc2ccc(F)cc2)c1/C=C1\SC(=S)N([C@H](C(=O)O)C(C)C)C1=O |  |  |  | 8 (≈ 15.6 µM) | 8 (≈ 15.6 µM) | 8 (≈ 15.6 µM) | 8 (≈ 15.6 µM) |  |  |  |  |
| Cc1nn(-c2ccccc2)c(Oc2ccc(Br)cc2)c1/C=C1\SC(=S)N([C@H](C(=O)O)C(C)C)C1=O |  |  |  | 4 (≈ 6.99 µM) | 4 (≈ 6.99 µM) | 4 (≈ 6.99 µM) | 2 (≈ 3.49 µM) |  |  |  |  |
| Cc1nn(-c2ccccc2)c(Oc2ccc3ccccc3c2)c1/C=C1\SC(=S)N([C@H](C(=O)O)C(C)C)C1=O |  |  |  | 8 (≈ 14.7 µM) | 8 (≈ 14.7 µM) | 8 (≈ 14.7 µM) | 4 (≈ 7.36 µM) |  |  |  |  |
| CCC(C)[C@@H](C(=O)O)N1C(=O)/C(=C/c2c(C)nn(-c3ccccc3)c2Oc2ccc(Cl)cc2Cl)SC1=S (stereo partly specified) |  |  | 6.43 (≈ 11.2 µM) | 2 (≈ 3.47 µM) | 2 (≈ 3.47 µM) | 1 (≈ 1.73 µM) | 1 (≈ 1.73 µM) |  | 64 | 8 | Non-toxic |
| Cc1nn(-c2ccccc2)c(Oc2c(Cl)cccc2Cl)c1/C=C1\SC(=S)N(CC(=O)O)C1=O |  |  |  | 32 (≈ 61.5 µM) | 32 (≈ 61.5 µM) | 32 (≈ 61.5 µM) | 32 (≈ 61.5 µM) |  |  |  |  |
| Cc1nn(-c2ccccc2)c(Oc2ccc(Cl)cc2Cl)c1/C=C1\SC(=S)N(CC(=O)O)C1=O |  |  |  | 8 (≈ 15.4 µM) | 8 (≈ 15.4 µM) | 8 (≈ 15.4 µM) | 4 (≈ 7.69 µM) |  |  |  |  |
| Cc1nn(-c2ccccc2)c(Oc2ccccc2Cl)c1/C=C1\SC(=S)N(CC(=O)O)C1=O |  |  |  | 16 (≈ 32.9 µM) | 32 (≈ 65.8 µM) | 16 (≈ 32.9 µM) | 16 (≈ 32.9 µM) |  |  |  |  |
| Cc1nn(-c2ccccc2)c(Oc2cccc(Cl)c2)c1/C=C1\SC(=S)N(CC(=O)O)C1=O |  |  |  | 16 (≈ 32.9 µM) | 8 (≈ 16.5 µM) | 16 (≈ 32.9 µM) | 16 (≈ 32.9 µM) |  |  |  |  |
| Cc1nn(-c2ccccc2)c(Oc2ccc(Cl)cc2)c1/C=C1\SC(=S)N(CC(=O)O)C1=O |  |  |  | 16 (≈ 32.9 µM) | 16 (≈ 32.9 µM) | 16 (≈ 32.9 µM) | 16 (≈ 32.9 µM) |  |  |  |  |
| Cc1nn(-c2ccccc2)c(Oc2ccc(F)cc2)c1/C=C1\SC(=S)N(CC(=O)O)C1=O |  |  |  | > 64 | > 64 | > 64 | > 64 |  |  |  |  |
| Cc1nn(-c2ccccc2)c(Oc2ccc(Br)cc2)c1/C=C1\SC(=S)N(CC(=O)O)C1=O |  |  |  | 8 (≈ 15.1 µM) | 16 (≈ 30.2 µM) | 8 (≈ 15.1 µM) | 8 (≈ 15.1 µM) |  |  |  |  |
| Cc1nn(-c2ccccc2)c(Oc2ccc3ccccc3c2)c1/C=C1\SC(=S)N(CC(=O)O)C1=O |  |  |  | 8 (≈ 15.9 µM) | 8 (≈ 15.9 µM) | 8 (≈ 15.9 µM) | 8 (≈ 15.9 µM) |  |  |  |  |
| Cc1nn(-c2ccccc2)c(Oc2ccccc2)c1/C=C1\SC(=S)N(CC(=O)O)C1=O |  |  |  | > 64 | > 64 | > 64 | > 64 |  |  |  |  |
| Cc1ccccc1Oc1c(/C=C2\SC(=S)N(CC(=O)O)C2=O)c(C)nn1-c1ccccc1 |  |  |  | 32 (≈ 68.7 µM) | 32 (≈ 68.7 µM) | 32 (≈ 68.7 µM) | 16 (≈ 34.4 µM) |  |  |  |  |
| Cc1cccc(Oc2c(/C=C3\SC(=S)N(CC(=O)O)C3=O)c(C)nn2-c2ccccc2)c1 |  |  |  | 16 (≈ 34.4 µM) | 32 (≈ 68.7 µM) | 16 (≈ 34.4 µM) | 16 (≈ 34.4 µM) |  |  |  |  |
| Cc1ccc(Oc2c(/C=C3\SC(=S)N(CC(=O)O)C3=O)c(C)nn2-c2ccccc2)cc1 |  |  |  | 32 (≈ 68.7 µM) | 32 (≈ 68.7 µM) | 32 (≈ 68.7 µM) | 32 (≈ 68.7 µM) |  |  |  |  |
| Cc1ccc(Oc2c(/C=C3\SC(=S)N(CC(=O)O)C3=O)c(C)nn2-c2ccccc2)c(C)c1 |  |  |  | 16 (≈ 33.4 µM) | 16 (≈ 33.4 µM) | 8 (≈ 16.7 µM) | 8 (≈ 16.7 µM) |  |  |  |  |
| CCn1cc(C(=O)O)c(=O)c2cc(F)c(N3CCNCC3)cc21 [NORFLOXACIN] |  |  |  | > 64 | > 64 | 4 (≈ 12.5 µM) | 8 (≈ 25.1 µM) |  |  |  |  |
| Cc1onc(-c2ccccc2)c1C(=O)N[C@@H]1C(=O)N2[C@@H]1SC(C)(C)[C@@H]2C(=O)O [OXACILLIN] |  |  |  | 1 (≈ 2.49 µM) | 1 (≈ 2.49 µM) | > 64 | > 64 |  |  |  |  |
